# From PubChem BioAssay
# Only some compounds are listed: those with a hit (about 1.4% of all), similar ones and a draw of the others.
# CAL PDZ FP-1: CAL PDZ peptide-binding inhibitors, primary screen, biochemical, fluorescence polarization, Cer-tagged CAL PDZ, HTS. Golgi-associated PDZ and coiled-coil motif-containing protein (Homo sapiens), Q9HD26. purified CAL PDZ, TMR-peptide fluorescence polarization, 1 h. inhibition, % at 20 µM. 330,000 tested, 0.02% active. AID 504414, 2011;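 active means highest replicate inhibition of at least 40%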;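 further: plate controls were DMSO neutral control wells for no effect and unlabeled competitor peptide control wells for full effect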
#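 material = purified tagged CAL PDZ domain construct (CerCALP) | compound dosing = 20 µM, one dose | times = 1 h at RT | measured by = fluorescence polarization from S- and P-plane intensities, G-factor corrected | read-out = inhibition from polarization loss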
# ARNT-TACC3 inh: disruptors of ARNT/TACC3 protein interaction, primary screen, biochemical, AlphaScreen, single concentration; AlphaScreen His-ARNT PAS-B/GST-TACC3 binding, luminescence; TACC3 fragment carries E629A point mutation; inhibition, % at 9.99 µM; 390,000 tested, 0.66% active; AID 623870, 2012;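 active means mean inhibition of replicates at least 50% and at least half of replicates each reaching 50%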;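 further: 0% = complete ARNT plus TACC3 wells and 100% = ARNT alone without TACC3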
# CAL PDZ FP-2: untagged CAL PDZ binding inhibitors, primary screen, biochemical, fluorescence polarization, HTS | Golgi-associated PDZ and coiled-coil motif-containing protein (Homo sapiens), Q9HD26 | purified CAL PDZ, TMR-peptide fluorescence polarization, 1 h | inhibition, % at 24.9 µM | 300,000 tested, 0.92% active | AID 602252, 2012;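 active means mean inhibition of at least 30% with at least half of replicates also reaching 30%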;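 further: 0% = DMSO neutral control and 100% = excess unlabeled competitor peptide PRC23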
# Dyrk1A ADPGlo: rat Dyrk1A kinase inhibitors, primary screen, biochemical, single point, plate reader; inhibition, % at 12.5 µM; Dual specificity tyrosine-phosphorylation-regulated kinase 1A (Rattus norvegicus), Q63470; 310,000 tested, 0.43% active; AID 504441, 2011; ADP-Glo luminescence, NFATc1 peptide; in the data active means inhibition above about 50%;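 further: plate controls were vehicle with enzyme for no effect and no enzyme for full effect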
# Dyrk1A artifact: ADP-Glo luciferase interference without Dyrk1A, dose response, artefact control for Dyrk1A inhibitor project, biochemical, luminescence, cherry-pick, set 02 | AC50, µM (titrated, usually from 12 µM), inactives show at the highest dose activity change, negative = inhibition | 1,300 tested, under 10 active | shares compounds with Dyrk1A ADPGlo | ADP-Glo luciferase artifact assay, no Dyrk1A;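 active means fitted half-maximal dose AC50 no more than ten times the top valid tested dose, with luminescence dropping as dose rises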
# Starred values were filed as active, the others as inactive; / = no result shown; + = active, no number.
SMILES,CAL PDZ FP-1,ARNT-TACC3 inh,CAL PDZ FP-2,Dyrk1A ADPGlo,Dyrk1A artifact
CCN(CC(=O)Nc1c(F)cccc1F)C(=O)Cc1c[nH]c2ccccc12,0,-10,6,/,/
CCCN1CCN(c2ncnc3scc(C4COc5ccccc5O4)c23)CC1 (configuration not stated),0,8,5,57*,9%
C/C(=N\NC(=O)c1c[nH]c2ccccc12)c1ccco1,0,30,-2,9,/
NNc1nc2c(Cl)ccc(Cl)c2s1,-2,3,-5,57*,8%
Cn1ncc2c(=O)[nH]c(N)nc21,-1,-11,-1,8,/
CC(=O)Nc1cccc(NC(=O)c2cc3ccccc3o2)c1,-1,0,-3,53*,4%
Oc1ccc(/C=N/N2CCN(c3ccccn3)CC2)cc1,-2,-4,-2,9,/
OCCCNc1cc(-c2ccnc(Nc3cccc(Cl)c3)n2)ccn1,-4,/,-2,89*,10%
C[C@H]1CN([C@@H](C)CO)C(=O)c2cc(C#CC3CCCCC3)cnc2O[C@@H]1CN(C)S(C)(=O)=O,/,0,/,/,/
O=C([C@H]1[C@H](CO)[C@H]2Cn3c(cccc3=O)[C@H]2N1C(=O)CC1CC1)N1CCCCC1,/,-13,/,/,/
Cc1cc(-c2ccc(C(=O)O)s2)cnc1N,-2,/,-1,65*,9%
COc1ccc(NC(=O)N(C)C[C@@H]2Oc3ccc(NC(=O)Nc4ccc(F)cc4)cc3CC(=O)N([C@@H](C)CO)C[C@H]2C)cc1,/,5,/,/,/
O=C(c1cccnc1)N1C[C@H]2[C@@H](c3ccccc31)[C@@H](CO)N2C(=O)Nc1cccc(F)c1,/,-5,/,/,/
C[C@@H]1CN([C@@H](C)CO)C(=O)c2cc(NS(=O)(=O)c3ccc(Cl)cc3)ccc2O[C@@H](C)CCCCO[C@H]1CN(C)Cc1ccc(C(=O)O)cc1,/,-3,/,/,/
CCC(=O)Nc1nc(-c2ccc3c(c2)OCCO3)cs1,0,-2,/,52*,11%
NC(=O)N/N=C1\c2ccccc2-c2c(C(N)=O)cccc21,-1,7,-2,51*,10%
c1ccc2c(-c3ccncc3)c[nH]c2c1,-2,10,-4,76*,8%
Cc1cc(NC(=O)CC(C)C)c(=O)n(Cc2ccccc2F)c1,-1,+,-2,/,/
C[C@@H]1CCCCO[C@H](CN(C)C(=O)c2ccccc2)[C@H](C)CN([C@H](C)CO)C(=O)c2cc(NS(=O)(=O)c3cn(C)cn3)ccc2O1,/,-2,/,/,/
Cc1c(Br)c(=O)oc2c(Br)c(O)ccc12,-1,-5,-3,77*,9%
CO[C@H]1CN(C)C(=O)c2cc(NC(=O)Nc3ccccc3Cl)ccc2OC[C@@H](C)NC[C@H]1C,/,17,/,/,/
C[C@@H]1CN([C@H](C)CO)S(=O)(=O)c2ccc(C3=CCCC3)cc2O[C@H]1CN(C)C(=O)C1CCOCC1,/,2,/,/,/
COc1cc(C(C)=O)ccc1Oc1ncnc2c1cnn2-c1ccccc1,-3,/,-3,62*,8%
COC(=O)C[C@H]1CC[C@@H]2[C@H](COC[C@H](O)CN2C(=O)Nc2cccc(F)c2)O1,/,-7,/,/,/
CCn1cc(S(=O)(=O)CC(=O)Nc2cccc(C)c2)c2ccccc21,-1,-2,/,-2,/
SMILES,CAL PDZ FP-1,ARNT-TACC3 inh,CAL PDZ FP-2,Dyrk1A ADPGlo,Dyrk1A artifact
Cc1ccc(C(=O)N2CCN(c3ccccn3)CC2)cc1C,9,-2,-2,-3,/
O=C(/C=C/c1ccccc1)Nc1cccc(C(=O)NC2CC2)c1,-2,3,-1,63*,8%
COc1cccc(OC)c1NC(=O)Cn1nc(-c2ccc3c(c2)OCCO3)ccc1=O,-3,1,5,0,/
O=C(Nc1nc(-c2ccc3c(c2)OCCO3)cs1)c1ccco1,-3,2,-6,73*,6%
COc1ccccc1NC(=O)Nc1ccc2c(c1)OC[C@@H](C)N(Cc1ccccc1Cl)C[C@@H](C)[C@H](OC)CN(C)C2=O,/,8,/,/,/
COc1ccc(O)c(-c2cc(-c3cccs3)[nH]n2)c1,-1,2,/,70*,8%
C[C@@H]1CN([C@H](C)CO)C(=O)Cc2cc(NC(=O)Nc3ccccc3)ccc2O[C@@H]1CN(C)Cc1ccc(C(=O)O)cc1,/,0,/,/,/
COCCNc1cc(C)nc2c(-c3ccccc3OC)c(C)nn12,0,-3,/,57*,11%
Oc1[nH]c2ccc(Br)cc2c1N=NC(=S)N1CCOCC1,-1,66*,-5,63*,9%
Cc1cccc(Cl)c1OCCCCn1ccnc1,-2,30,/,56*,11%
CNC(=O)c1cc2c(s1)-c1ccccc1CC2,-2,-4,/,53*,10%
NC(=O)CC(NC(=O)c1cccc(Br)c1)c1ccc(N2CCN(c3ccccn3)CC2)c([N+](=O)[O-])c1 (configuration not stated),1,7,4,54*,10%
COCCCN(C(C)=O)c1nc(-c2ccc(OC)cc2)cs1,-1,2,/,76*,7%
CC1Cc2ccccc2N1c1ncnc2nc[nH]c12 (configuration not stated),0,-5,/,72*,8%
Cc1ccc(CNC(=O)c2cc3c(=O)n(C)c4ccccc4c3n2C)o1,0,0,/,62*,7%
CCOC(=O)N1CCN(C(=O)CSc2ccc3nnc(-c4ccncc4)n3n2)CC1,-1,8,0,/,/
COC1=CC(=O)c2c(ccc3ncnc(N)c23)C1=O,1,31*,-3,51*,14%
O=C(O)c1[nH]c2ccc(Cl)cc2c1CCN1C(=O)c2ccccc2C1=O,-1,4,19,66*,12%
O=C(NCc1ccccc1)C1=C[C@H](c2ccccc2)C[C@H](OCc2ccc(CO)cc2)O1,-1,-4,-6,52*,12%
CC(C)NC(=O)Nc1ccc2c(c1)CC(=O)N([C@@H](C)CO)C[C@H](C)[C@@H](CN(C)S(=O)(=O)c1cccs1)O2,/,-17,/,/,/
COc1ccc2cc(C(=O)N/N=C/c3cc(OC)c(OC)c(OC)c3)[nH]c2c1,4,6,0,54*,9%
COc1ccc(CN(C)C[C@H]2Oc3ccc(NC(=O)CCC(F)(F)F)cc3CC(=O)N([C@H](C)CO)C[C@@H]2C)cc1,/,-2,/,/,/
C[C@@H]1CN([C@H](C)CO)C(=O)c2cc(NS(C)(=O)=O)ccc2O[C@@H]1CN(C)C(=O)Nc1ccc(F)cc1,/,10,/,/,/
